Results taken from ChEMBL document CHEMBL2046392, “Synthesis and evaluation of carbocyanine dyes as PRMT inhibitors and imaging agents” (Eur J Med Chem, 2012).
The source made the active and inactive calls. No cut-off for these calls is given here.

Key:
[1] = target: Protein arginine N-methyltransferase 1 (Homo sapiens) (UniProt Q99873); test: Inhibition of His-tagged PRMT1 expressed in Escherichia coli BL21(DE3) cells assessed as residual activity using [14C]-S-adenosyl-L-methionine and histone H4 peptide at 100 uM after 8 mins by scintillation counting
Protein arginine N-methyltransferase 1 (Homo sapiens), sequence (Q99873 whole entry, looked up): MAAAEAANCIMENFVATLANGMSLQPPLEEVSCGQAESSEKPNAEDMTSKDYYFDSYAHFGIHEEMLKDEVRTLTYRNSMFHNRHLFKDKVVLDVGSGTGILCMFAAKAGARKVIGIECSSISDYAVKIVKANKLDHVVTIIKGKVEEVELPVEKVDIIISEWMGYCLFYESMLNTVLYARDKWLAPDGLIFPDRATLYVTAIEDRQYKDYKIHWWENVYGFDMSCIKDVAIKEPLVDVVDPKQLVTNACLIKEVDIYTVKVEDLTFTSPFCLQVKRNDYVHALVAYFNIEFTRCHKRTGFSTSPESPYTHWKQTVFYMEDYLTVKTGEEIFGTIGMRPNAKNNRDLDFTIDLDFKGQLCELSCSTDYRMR
In short: (§1)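 50 mM HEPES pH 8.0, 0.5 mM DTT, 1 mM EDTA, 50 mM NaCl, 30°C; 2 μM H4(1-20), 5 μM [14C]AdoMet, inhibitor preincubated 5 min, started with 0.05 μM enzyme, 8 min; P81 filter binding, scintillation.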

[2] = target: Protein arginine N-methyltransferase 1 (Homo sapiens) (UniProt Q99873); conditions: 4 uM
[3] = target: Protein arginine N-methyltransferase 5 (Homo sapiens, UniProt O14744); test: Inhibition of His6X-tagged PRMT5 expressed in Escherichia coli BL21(DE3) cells using [14C]-S-adenosyl-L-methionine and histone H4 peptide after 8 mins by scintillation counting
Protein arginine N-methyltransferase 5, sequence (O14744 whole entry): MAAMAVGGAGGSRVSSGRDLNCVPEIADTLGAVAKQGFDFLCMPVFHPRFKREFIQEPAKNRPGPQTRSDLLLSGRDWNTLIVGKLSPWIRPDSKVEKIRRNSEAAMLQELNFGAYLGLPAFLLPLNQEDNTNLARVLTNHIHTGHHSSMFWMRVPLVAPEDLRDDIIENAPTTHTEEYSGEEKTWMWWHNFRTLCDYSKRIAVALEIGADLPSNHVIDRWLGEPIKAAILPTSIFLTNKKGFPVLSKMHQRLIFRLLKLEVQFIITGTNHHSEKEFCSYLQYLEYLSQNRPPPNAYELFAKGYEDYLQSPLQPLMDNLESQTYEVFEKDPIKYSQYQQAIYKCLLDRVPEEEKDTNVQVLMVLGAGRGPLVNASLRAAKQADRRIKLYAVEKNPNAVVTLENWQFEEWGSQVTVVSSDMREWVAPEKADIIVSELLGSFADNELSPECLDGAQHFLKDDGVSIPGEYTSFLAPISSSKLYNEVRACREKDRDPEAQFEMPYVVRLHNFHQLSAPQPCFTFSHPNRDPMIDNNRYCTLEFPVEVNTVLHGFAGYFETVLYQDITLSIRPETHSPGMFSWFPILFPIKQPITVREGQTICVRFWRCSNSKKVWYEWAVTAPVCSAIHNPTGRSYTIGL

[4] = test system: HeLa; test: Cell cycle arrest in human HeLa cells assessed as accumulation at S phase at 1 uM after 24 hrs by propidium iodide staining-based flow cytometric analysis (reference value: 12.2%); assay type: functional
In short: (§2)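 HeLa cells (1 × 10^6, exponential growth) exposed to compound for 24 or 48 h; collected, fixed in ice-cold 70% ethanol, stored at 4°C, rinsed in PBS, stained with 40 μg/ml propidium iodide plus RNase A; DNA content by flow cytometry, cell-cycle subpopulations as percentages. Tested at 0.3, 1, 2.5 and 5 μM (24 h).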

[5] = Cellular uptake in human HeLa cell nucleus after 6 hrs by bright field microscopic analysis; assay type: ADME, cell-based
In short: (§3)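 HeLa cells seeded on coverglass overnight, treated with 0, 2 or 5 μM for 6 h (DMSO control), fixed 10 min in 4% paraformaldehyde at room temperature. Bright-field images under visible light; NIR fluorescence by confocal microscopy with 633 nm excitation and 715–785 nm long-pass emission.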

[6] = Inhibition of His-tagged PRMT1 Y152A mutant expressed in Escherichia coli BL21(DE3) cells assessed as residual activity using [14C]-S-adenosyl-L-methionine and histone H4 peptide at 4 uM measured after 8 mins by scintillation counting; in short: as §1
[7] = test system: HeLa; test: Cell cycle arrest in human HeLa cells assessed as accumulation at G1 phase at 1 uM after 24 hrs by propidium iodide staining-based flow cytometric analysis (reference value: 57.2%); assay type: functional; in short: as §2
[8] = Cellular uptake in human HeLa cell cytoplasmic vesicles at 2 to 5 uM after 6 hrs by bright field microscopic analysis; assay type: ADME, cell-based; in short: as §3
[9] = test system: HeLa; test: Cell cycle arrest in human HeLa cells assessed as accumulation at S phase after 24 hrs by propidium iodide staining-based flow cytometric analysis (reference value: 12.2%); assay type: functional; in short: as §2
[10] = test system: HeLa; test: Induction of apoptosis in human HeLa cells assessed as increase in sub-G1 peak at 2.5 to 5 uM after 48 hrs by propidium iodide staining-based flow cytometric analysis; assay type: functional, cell-based; in short: as §2
[11] = target: Protein arginine N-methyltransferase 6 (Homo sapiens, UniProt Q96LA8); test: Inhibition of His6X-tagged PRMT6 expressed in Escherichia coli BL21(DE3) cells using [14C]-S-adenosyl-L-methionine and histone H3(1-31) peptide after 8 mins by scintillation counting
Protein arginine N-methyltransferase 6, sequence (Q96LA8 whole entry): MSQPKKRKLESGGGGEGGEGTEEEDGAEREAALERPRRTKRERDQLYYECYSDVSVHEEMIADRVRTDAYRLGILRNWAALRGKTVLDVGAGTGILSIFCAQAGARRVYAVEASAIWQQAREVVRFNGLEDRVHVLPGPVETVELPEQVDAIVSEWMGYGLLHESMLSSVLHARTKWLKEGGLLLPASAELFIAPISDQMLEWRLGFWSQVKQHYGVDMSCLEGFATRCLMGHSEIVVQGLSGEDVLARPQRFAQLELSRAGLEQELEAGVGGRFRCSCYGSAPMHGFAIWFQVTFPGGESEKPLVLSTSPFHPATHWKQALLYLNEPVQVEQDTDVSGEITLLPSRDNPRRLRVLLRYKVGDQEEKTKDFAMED

[12] = Cellular uptake in human HeLa cell nucleus at 2 to 5 uM after 6 hrs by fluorescent microscopic analysis; assay type: ADME, cell-based; in short: as §3
[13] = test system: HeLa; test: Cell cycle arrest in human HeLa cells assessed as accumulation at G2/M phase at 1 uM after 24 hrs by propidium iodide staining-based flow cytometric analysis (reference value: 29.2%); assay type: functional; in short: as §2
[14] = Cellular uptake in human HeLa cell around nucleus at 2 to 5 uM after 6 hrs by fluorescent microscopic analysis; assay type: ADME, cell-based; in short: as §3
[15] = target: Protein arginine N-methyltransferase 3 (Homo sapiens, UniProt O60678); test: Inhibition of His6X-tagged PRMT3 expressed in Escherichia coli BL21(DE3) cells using [14C]-S-adenosyl-L-methionine and R4 peptide after 8 mins by scintillation counting
Protein arginine N-methyltransferase 3, sequence (O60678 whole entry): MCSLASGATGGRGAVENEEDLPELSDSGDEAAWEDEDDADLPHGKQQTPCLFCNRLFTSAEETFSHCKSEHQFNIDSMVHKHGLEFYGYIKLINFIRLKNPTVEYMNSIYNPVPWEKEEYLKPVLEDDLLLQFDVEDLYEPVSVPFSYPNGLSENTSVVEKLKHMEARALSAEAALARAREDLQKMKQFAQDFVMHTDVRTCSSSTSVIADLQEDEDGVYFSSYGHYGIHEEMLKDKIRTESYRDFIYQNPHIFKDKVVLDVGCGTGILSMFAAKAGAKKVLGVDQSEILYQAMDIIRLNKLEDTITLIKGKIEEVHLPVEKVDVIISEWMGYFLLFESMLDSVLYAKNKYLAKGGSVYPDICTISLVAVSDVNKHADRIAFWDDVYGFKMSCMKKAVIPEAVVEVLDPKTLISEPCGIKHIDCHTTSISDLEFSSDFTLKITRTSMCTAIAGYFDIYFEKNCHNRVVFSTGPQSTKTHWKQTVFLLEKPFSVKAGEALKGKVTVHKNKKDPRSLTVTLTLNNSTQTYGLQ

[16] = Cellular uptake in human HeLa cell cytoplasmic vesicles at 2 to 5 uM after 6 hrs by fluorescent microscopic analysis; assay type: ADME, cell-based; in short: as §3

Compound | Activity [1] [%] | inhibition [2] [%] | IC50 [3] [µM] | Activity [4] [%] | Drug uptake [5] | inhibition [6] | Activity [7] [%] | Drug uptake [8] | Activity [9] | Activity [10] | IC50 [11] [µM] | Drug uptake [12] | Activity [13] [%] | Drug uptake [14] | IC50 [15] [µM] | Drug uptake [16]
CN1\C(=C/C=C(Cl)/C=C/C2=[N+](C)c3ccccc3C2(C)C)C(C)(C)c2ccccc21 | 80 |  |  |  |  |  |  |  |  |  |  |  |  |  |  | 
CCn1/c(=C\C=C\C2=[N+](CC)c3cccc4cccc2c34)c2cccc3cccc1c32.[I-] |  | 92 | 9.1 | 56.5 | Dose-dependent effect | Active | 23.6 | Active | Active | Active | 12.6 | Active | 13.9 | Active | 8.3 | Active
COc1ccc2c(c1)C(C)(C)C(/C=C/C=C/C=C1\N(C)c3ccc(OC)cc3C1(C)C)=[N+]2C | 95 |  |  |  |  |  |  |  |  |  |  |  |  |  |  | 
